The target in assay [1] is F-actin (Oryctolagus cuniculus, UniProt P68135). As to the kind of experiment: LSPR direct binding of cTnT-C14 peptides to immobilized F-actin. Details: species or system rabbit. The conditions noted are these: mutants vs WT. In outline: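 Rabbit back-muscle F-actin immobilized on a carboxyl-gold LSPR chip with no Tm, run as for the Tm binding assay. Chip blocked with ethanolamine and 6-mercapto-1-hexanol. Peptides flowed at 20 μL/min in 0.1 M KCl, 3 mM MgCl2, 10 mM imidazole-HCl pH 7.0, then buffer dissociation. Plateau Δpm taken; rate constants from 1:1 fit; KD = koff/kon.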

Assay [2] deals with tropomyosin (rabbit cardiac α-tropomyosin) (Oryctolagus cuniculus, UniProt P58772). The assay is described as follows: LSPR binding of cTnT-C14 peptides to immobilized tropomyosin. The conditions noted are these: peptide 2 μM, mutants vs WT. In outline: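 Rabbit cardiac α-Tm immobilized on a carboxyl-gold LSPR chip from 50 μg/mL in 10 mM Na acetate pH 4.0. Blocked with 1 M ethanolamine, then 1 mM 6-mercapto-1-hexanol in 30% EtOH. Peptides flowed at 20 μL/min for 4 min in 0.1 M KCl, 3 mM MgCl2, 10 mM imidazole-HCl pH 7.0; buffer dissociation to baseline or plateau. Plateau Δpm taken; 1:1 fit; KD = koff/kon.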

INVLRNRINDNQKV [E16]: the “F-actin binding / binding signal (in words)” value in assay [1] was “non-actin-binding”. Further, in assay [2], the “Tm binding / binding signal (in words)” value is listed as “non-Tm-binding”.

Values taken from article PMC13334471 (Journal of molecular and cellular cardiology, 2026).
